Laboratory results published in ChEMBL document CHEMBL1153112, “Identification of a series of substituted 2-piperazinyl-5-pyrimidylhydroxamic acids as potent histone deacetylase inhibitors” (Bioorg Med Chem Lett, 2010).
≈ marks a conversion by molar mass, not a printed value.

How the values were obtained:
[1] = target: Histone deacetylase; assay: Inhibition of HDAC in human HeLa cells extractt; type: cell-free
[2] = test system: A2780; assay: Antiproliferative activity against human A2780 cells; type: functional, cell-based
Method in brief: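 A2780 ovarian carcinoma proliferation assay in 384-well format, modified from the patent protocol. IC50 given as the mean of triplicate experiments ± SD; some values come from a single experiment.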

[3] = test system: A2780; assay: Anticancer activity against human A2780 cells expressing p21 waf1,cip1 xenografted in athymic nude mouse assessed as fold increase in fluorescence at 40 mg/kg, po administered once for 3 days relative to R306465; type: functional
Method in brief: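 A2780 ovarian carcinoma cells engineered to express ZsGreen under the p21waf1,cip1 promoter were grafted subcutaneously into athymic nude mice. Animals were dosed orally at 40 mg/kg for 3 days. In vivo fluorescence induction was then read by noninvasive whole-body imaging and expressed as fold increase versus reference R306465 set at 1.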

[4] = AUC (0 to infinity) in Sprague-Dawley rat at 2.5 mg/kg, iv administered in water at pH 4.4; type: ADME, organism-based; set-up: time infinity, dose 2.5 mg/kg, route intravenous; details: plasma
Method in brief: (§1)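 Male Sprague-Dawley rats. IV arm dosed at 2.5 mg/kg in water at pH 4.4; oral arm dosed at 10 mg/kg in water at pH 4.5. AUC0-inf taken for each route. Clearance and Vdss come from the IV arm. F (%) comes from the oral versus IV exposure.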

[5] = Volume of distribution at steady state in Sprague-Dawley rat at 2.5 mg/kg, iv administered in water at pH 4.4; type: ADME, organism-based; set-up: dose 2.5 mg/kg, route intravenous; details: in vivo, read-out: Vdss; method in brief: as §1
[6] = AUC (0 to infinity) in Sprague-Dawley rat at 10 mg/kg, po administered in water at pH 4.5; type: ADME, organism-based; set-up: time infinity, dose 10 mg/kg, route oral; details: plasma; method in brief: as §1
[7] = Half life in Sprague-Dawley rat at 2.5 mg/kg, iv administered in water at pH 4.4 measured 1 to 4 hrs post dose; type: ADME, organism-based; set-up: dose 2.5 mg/kg, route intravenous; details: in vivo
Method in brief: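 Male Sprague-Dawley rats given 2.5 mg/kg IV in water at pH 4.4. Terminal half-life fitted over the 1 h to 4 h post-dose window.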

[8] = Oral bioavailability in Sprague-Dawley rat at 10 mg/kg administered in water at pH 4.5; type: ADME, organism-based; details: in vivo; method in brief: as §1
[9] = Clearance in Sprague-Dawley rat at 2.5 mg/kg, iv administered in water at pH 4.4; type: ADME, organism-based; set-up: dose 2.5 mg/kg, route intravenous; details: in vivo; method in brief: as §1
[10] = Half life in Sprague-Dawley rat at 2.5 mg/kg, iv administered in water at pH 4.4 measured 2 to 8 hrs post dose; type: ADME, organism-based; set-up: dose 2.5 mg/kg, route intravenous; details: in vivo
Method in brief: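 Male Sprague-Dawley rats given 2.5 mg/kg IV in water at pH 4.4. Half-life estimated from the 2 h to 8 h post-dose interval.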

[11] = Thermodynamic solubility in phosphate-citrate buffer at pH 4.6; type: physicochemical
Method in brief: (§2)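 Thermodynamic solubility. About 2.5 mg of solid was weighed and equilibrated in phosphate-citrate buffer at the stated pH, then filtered where needed. The filtrate was diluted in 0.1 N HCl/acetonitrile (1/1) and the concentration measured by UPLC.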

[12] = Thermodynamic solubility in phosphate-citrate buffer at pH 7.4; type: physicochemical; method in brief: as §2
[13] = Thermodynamic solubility in phosphate-citrate buffer at pH 7.7; type: physicochemical; method in brief: as §2

Compound | IC50 [1] [nM] | IC50 ([2]; Homo sapiens, A2780) [nM] | other results
O=C(NO)c1cnc(N2CCC(NC(/C=C/c3ccccc3)CO)CC2)nc1 (centres undefined) | 7 | 219 | –
COCC(/C=C/c1ccccc1)N1CCN(c2ncc(C(=O)NO)cn2)CC1 (centres undefined) | 1.5 | 45 | –
CN1CCN(CC(/C=C/c2ccccc2)N2CCN(c3ncc(C(=O)NO)cn3)CC2)CC1 (centres undefined) | 6.9 | 392 | –
O=C(NO)c1cnc(N2CCN(C(/C=C/c3ccccc3)C(=O)N3CCOCC3)CC2)nc1 (centres undefined) | 7 | 124 | –
O=C(NO)c1cnc(N2CCN(C(/C=C/c3ccc(C(F)(F)F)cc3)CO)CC2)nc1 (centres undefined) | 2.1 | 65 | –
O=C(NO)c1cnc(N2CCC(CNC(/C=C/c3ccccc3)CO)CC2)nc1 (centres undefined) | 1.5 | 47 | –
O=C(NO)c1cnc(N2CCN(C(/C=C/c3ccccc3F)CO)CC2)nc1 (centres undefined) | 2 | < 30 | –
O=C(NO)c1cnc(N2CCN(Cc3ccc4ccccc4c3)CC2)nc1 | 1.5 | 66 | –
COc1ccc(/C=C/C(CO)N2CCN(c3ncc(C(=O)NO)cn3)CC2)cc1 (centres undefined) | 0.95 | 18 | –
O=C(NO)c1cnc(N2CCN(C(/C=C/c3ccccc3)CN3CCOCC3)CC2)nc1 (centres undefined) | 11 | 315 | –
Cc1ccc(/C=C/C(CO)N2CCN(c3ncc(C(=O)NO)cn3)CC2)cc1 (centres undefined) | 1 | 18 | –
CC(/C=C/c1ccccc1)N1CCN(c2ncc(C(=O)NO)cn2)CC1 (centres undefined) | 1.7 | 20 | –
CNC(=O)C(/C=C/c1ccccc1)N1CCN(c2ncc(C(=O)NO)cn2)CC1 (centres undefined) | 3.3 | 159 | –
NC(/C=C/c1ccccc1)CN1CCN(c2ncc(C(=O)NO)cn2)CC1 (centres undefined) | 3.8 | 281 | fold change (FC) [3]: 0.5
O=C(NO)c1cnc(N2CCOC(CNC(/C=C/c3ccccc3)CO)C2)nc1 (centres undefined) | 8 | 295 | –
O=C(NO)c1cnc(N2CCN(C(/C=C/c3ccc(Cl)cc3)CO)CC2)nc1 (centres undefined) | 1.2 | 17 | –
O=C(NO)c1cnc(N2CCN(C(/C=C/c3ccc(-c4ccccc4)cc3)CO)CC2)nc1 (centres undefined) | 0.9 | 29 | –
O=C(NO)c1cnc(N2CCN(C(/C=C/c3cccc(F)c3)CO)CC2)nc1 (centres undefined) | 1.2 | 36 | –
O=C(NO)c1cnc(N2CCN(C(/C=C/c3ccc(F)cc3)CO)CC2)nc1 (single isomer, unassigned; (+)) | – | – | IC50 ([2]; a2780): 27 nM
O=C(NO)c1cnc(N2CCN(C(/C=C/c3ccc(F)cc3)CO)CC2)nc1 (single isomer, unassigned; (-)) | – | – | AUC(0-inf) [4]: 521 ng·h/mL; Vd [5]: 1.6 L/kg; AUC(0-inf) [6]: 466 ng·h/mL; half-life [7]: 0.8 h; bioavailability [8]: 22%; clearance [9]: 76.7 mL/min/kg; IC50 ([2]; a2780): 31 nM
O=C(NO)c1cnc(N2CCN(C(/C=C/c3ccccc3)CO)CC2)nc1 (single isomer, unassigned; (-)) | 1.8 | – | IC50 ([2]; a2780): 30 nM
O=C(NO)c1cnc(N2CCN(C(/C=C/c3ccccc3)CO)CC2)nc1 (stereo in doubt; 3a1) | 1 | – | IC50 ([2]; a2780): 40 nM
O=C(NO)c1cnc(N2CCN(C(/C=C/c3ccccc3)CO)CC2)nc1 (stereo in doubt; 3a) | 2 | 25 | AUC(0-inf) [4]: 413 ng·h/mL; Vd [5]: 5.8 L/kg; AUC(0-inf) [6]: 316 ng·h/mL; half-life [10]: 2.6 h; fold change (FC) [3]: 5; bioavailability [8]: 19%; clearance [9]: 98.3 mL/min/kg; solubility thermodynamic [11]: > 10000 µg/mL; solubility thermodynamic [12]: 1100 µg/mL (≈ 2980 µM)
O=C(NO)c1cnc(N2CCN(C(/C=C/c3ccc(F)cc3)CO)CC2)nc1 (stereo in doubt; 3i) | – | 32 | –
O=C(NO)c1cnc(N2CCN(S(=O)(=O)c3ccc4ccccc4c3)CC2)nc1 [R-306465] | – | 39 | AUC(0-inf) [4]: 2650 ng·h/mL; Vd [5]: 0.6 L/kg; AUC(0-inf) [6]: 3380 ng·h/mL; half-life [10]: 1.5 h; solubility thermodynamic [13]: < 100 µg/mL; bioavailability [8]: 20%; clearance [9]: 13.3 mL/min/kg
